Calls of active or inactive are those of the source. No cut-off for these calls is given here. Where a SMILES comes first, the peptide text is derived from it. [ ]: non-standard residue; d: D form. Oic = O=C(O)[C@@H]1C[C@@H]2CCCC[C@@H]2N1; d2Nal = N[C@H](Cc1ccc2ccccc2c1)C(=O)O; Hyp = O=C(O)[C@@H]1C[C@@H](O)CN1; dTic = O=C(O)[C@H]1Cc2ccccc2CN1; 2Thi = N[C@@H](Cc1cccs1)C(=O)O
Legend:
Format in all cases: functional, tissue-based
B1 bradykinin receptor = target: T1, B1 bradykinin receptor (Rattus norvegicus, UniProt P97583); test: Antagonistic activity against Bradykinin receptor B1 of rat ileum longitudinal smooth muscle.; conditions: for Kb: read-out: pA2 (converted)
T1 sequence (P97583 whole entry): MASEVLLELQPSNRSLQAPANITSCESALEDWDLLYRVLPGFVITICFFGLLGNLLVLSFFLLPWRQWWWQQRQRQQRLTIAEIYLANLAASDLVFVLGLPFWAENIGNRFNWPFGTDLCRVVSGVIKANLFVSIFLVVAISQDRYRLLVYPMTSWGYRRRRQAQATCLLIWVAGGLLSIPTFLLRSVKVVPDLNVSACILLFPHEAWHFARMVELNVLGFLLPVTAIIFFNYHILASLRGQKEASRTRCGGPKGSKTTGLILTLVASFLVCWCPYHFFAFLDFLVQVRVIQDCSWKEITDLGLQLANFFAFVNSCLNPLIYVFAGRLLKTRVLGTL
Outline: (§1)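 Rat ileum longitudinal muscle-myenteric plexus strips in oxygenated (95% O2/5% CO2) Krebs with indomethacin, guanethidine (3 μM each), chlorpheniramine, atropine (1 μM each). Cumulative desArg9-BK curves with thiorphan, bestatin, captopril (1 μM each); antagonist given 15 min before repeat curve at 1–10 μM. Contraction read-out; pA2 (dose ratio 2), mean ± SE of 4–15 experiments.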

B2 bradykinin receptor = target: T2, B2 bradykinin receptor (Cavia porcellus, UniProt O70526); test: (§2) Antagonistic activity against Bradykinin receptor B2 of guinea pig ileum longitudinal smooth muscle.; conditions: for Kb: read-out: pA2 (converted)
T2 sequence (O70526 whole entry): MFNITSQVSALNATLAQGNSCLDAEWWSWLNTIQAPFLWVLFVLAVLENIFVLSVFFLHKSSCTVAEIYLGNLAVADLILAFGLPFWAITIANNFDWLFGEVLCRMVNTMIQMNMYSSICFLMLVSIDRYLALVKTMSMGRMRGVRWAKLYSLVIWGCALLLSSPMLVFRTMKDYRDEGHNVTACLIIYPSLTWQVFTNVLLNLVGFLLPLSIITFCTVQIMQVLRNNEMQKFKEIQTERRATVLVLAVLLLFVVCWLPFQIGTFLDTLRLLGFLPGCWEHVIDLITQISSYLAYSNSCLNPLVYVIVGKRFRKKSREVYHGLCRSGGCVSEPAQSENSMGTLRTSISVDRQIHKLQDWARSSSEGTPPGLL
Outline: as §1, with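 “Guinea pig” for “Rat”, “BK” for “desArg9-BK”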

[1] = target: T3, B2 bradykinin receptor (Cavia porcellus) (UniProt O70526); test: as §2
T3 sequence (whole entry): T2 sequence (O70526 whole entry)
Outline: as §1, with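 “Guinea pig” for “Rat”, “BK” for “desArg9-BK”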

`CC[C@H](C)[C@H](NC(=O)[C@@H](Cc1ccc2ccccc2c1)NC(=O)[C@H](CO)NC(=O)CCCCCCCCCCNC(=O)[C@H](CCCN=C(N)N)NC(=O)[C@H](CCCCN)NC(C)=O)C(=O)O` showed a Kb (B1 bradykinin receptor) of 100 nM and a Kb (B2 bradykinin receptor) of 1260 nM.
In the case of `NC(N)=NCCC[C@@H](N)C(=O)N[C@@H](CCCN=C(N)N)C(=O)NCCCCCCCCCCCC(=O)N[C@@H](CO)C(=O)N1Cc2ccccc2C[C@@H]1C(=O)N1[C@H](C(=O)O)C[C@@H]2CCCC[C@@H]21`, the Kb (B1 bradykinin receptor) is reported as 100 nM and the Kb (B2 bradykinin receptor) is reported as 3980 nM.
With `NC(N)=NCCC[C@@H](N)C(=O)N[C@@H](CCCN=C(N)N)C(=O)NC1(C(=O)N[C@@H](CO)C(=O)N2Cc3ccccc3C[C@@H]2C(=O)N2[C@H](C(=O)O)C[C@@H]3CCCC[C@@H]32)CCCCCCCC1` the pA2 [1] was “inactive” and the Kb (B1 bradykinin receptor) was 6310 nM.
For `NC(N)=NCCC[C@@H](N)C(=O)N[C@@H](CCCN=C(N)N)C(=O)NCCCCCCCCCCC(=O)N[C@@H](CO)C(=O)N1Cc2ccccc2C[C@@H]1C(=O)N1[C@H](C(=O)O)C[C@@H]2CCCC[C@@H]21`, the pA2 [1] was “inactive” and the Kb (B1 bradykinin receptor) was 79.4 nM.
For `CC(=O)N[C@@H](CCCCN)C(=O)N[C@@H](CCCN=C(N)N)C(=O)NCCCCCCCCCCC(=O)N[C@@H](CO)C(=O)N1Cc2ccccc2C[C@@H]1C(=O)N1[C@H](C(=O)O)C[C@@H]2CCCC[C@@H]21`, the pA2 [1] was “inactive” and the Kb (B1 bradykinin receptor) was 251 nM.
With `NCCCC[C@H](NC(=O)[C@@H](N)CCCCN)C(=O)N[C@@H](CCCN=C(N)N)C(=O)NCCCCCCCCCCC(=O)N[C@@H](CO)C(=O)N[C@@H](C(=O)N1[C@@H](C(=O)O)C[C@@H]2CCCC[C@@H]21)C1Cc2ccccc2C1` the pA2 (B1 bradykinin receptor) was 6.3 and the pA2 (B2 bradykinin receptor) was 5.5.
With `NCCCC[C@H](NC(=O)[C@@H](N)CCCCN)C(=O)N[C@@H](CCCN=C(N)N)C(=O)NCCCCCCCCCCC(=O)N[C@@H](CO)C(=O)N1Cc2ccccc2C[C@@H]1C(=O)N1[C@H](C(=O)O)C[C@@H]2CCCC[C@@H]21` the pA2 [1] was “inactive” and the Kb (B1 bradykinin receptor) was 794 nM.
`NCCCCC(N)C(=O)N[C@@H](CCCN=C(N)N)C(=O)NCCCCCCCCCCC(=O)N[C@@H](CO)C(=O)N1Cc2ccccc2C[C@@H]1C(=O)N1[C@H](C(=O)O)C[C@@H]2CCCC[C@@H]21` (stereo in doubt) was tested, and the pA2 [1] was “inactive” and the Kb (B1 bradykinin receptor) was 1000 nM.
Molecule `NC(N)=NCCC[C@@H](N)C(=O)N[C@@H](CCCN=C(N)N)C(=O)N1CCC[C@H]1C(=O)N1C[C@H](O)C[C@H]1C(=O)NCC(=O)N[C@H](C(=O)N[C@@H](CO)C(=O)N[C@@H](C(=O)N1[C@H](C(=O)N[C@@H](CCCN=C(N)N)C(=O)O)C[C@@H]2CCCC[C@@H]21)C1Cc2ccccc2C1)C1Cc2ccccc2C1` has a Kb (B1 bradykinin receptor) of 20 nM and a Kb (B2 bradykinin receptor) of 6.31 nM.
`NC(N)=NCCC[C@@H](N)C(=O)N[C@@H](CCCN=C(N)N)C(=O)NCCCCCCCCCCC(=O)N[C@@H](CO)C(=O)N[C@@H](C(=O)N1[C@H](C(=O)N[C@@H](CCCN=C(N)N)C(=O)O)C[C@@H]2CCCC[C@@H]21)C1Cc2ccccc2C1` was tested, and the Kb (B1 bradykinin receptor) was 10000 nM and the Kb (B2 bradykinin receptor) was 794 nM.
For `N=C(N)NCCC[C@@H](N)C(=O)N[C@@H](CCCNC(=N)N)C(=O)N1CCC[C@H]1C(=O)N1C[C@H](O)C[C@H]1C(=O)NCC(=O)N[C@@H](Cc1cccs1)C(=O)N[C@@H](CO)C(=O)N1Cc2ccccc2C[C@@H]1C(=O)N1[C@H](C(=O)O)C[C@@H]2CCCC[C@@H]21` (H-[dR]RP[Hyp]G[2Thi]S[dTic][Oic]-OH), the Kb (B1 bradykinin receptor) was 158 nM and the Kb (B2 bradykinin receptor) was 2000 nM.
For `NC(N)=NCCC[C@@H](N)C(=O)N[C@@H](CCCN=C(N)N)C(=O)NCC(=O)NC1(C(=O)NCC(=O)N[C@@H](CO)C(=O)N2Cc3ccccc3C[C@@H]2C(=O)N2[C@H](C(=O)O)C[C@@H]3CCCC[C@@H]32)CCCCCC1`, the pA2 [1] was “inactive” and the Kb (B1 bradykinin receptor) was 6310 nM.
In the case of `NC(N)=NCCC[C@@H](N)C(=O)N[C@@H](CCCN=C(N)N)C(=O)NCCCCCCCC(=O)N[C@@H](CO)C(=O)N1Cc2ccccc2C[C@@H]1C(=O)N1[C@H](C(=O)O)C[C@@H]2CCCC[C@@H]21`, the pA2 [1] is reported as “inactive” and the Kb (B1 bradykinin receptor) is reported as 3980 nM.
In the case of `NC(N)=NCCC[C@@H](N)C(=O)N[C@@H](CCCN=C(N)N)C(=O)NCCCC(=O)NC1(C(=O)NCCCC(=O)N[C@@H](CO)C(=O)N2Cc3ccccc3C[C@@H]2C(=O)N2[C@H](C(=O)O)C[C@@H]3CCCC[C@@H]32)CCCCCC1`, the Kb (B1 bradykinin receptor) is reported as 2000 nM and the Kb (B2 bradykinin receptor) is reported as over 10000 nM.
In the case of `CC[C@H](C)[C@H](NC(=O)[C@@H](Cc1ccc2ccccc2c1)NC(=O)[C@H](CO)NC(=O)[C@H](Cc1ccccc1)NC(=O)CNC(=O)[C@@H]1CCCN1C(=O)[C@@H]1CCCN1C(=O)[C@H](CCCN=C(N)N)NC(=O)[C@H](CCCCN)NC(C)=O)C(=O)O` (Ac-KRPPGFS[d2Nal]I-OH), the Kb (B1 bradykinin receptor) is reported as 63.1 nM and the Kb (B2 bradykinin receptor) is reported as 1000 nM.
In the case of `NCCCC[C@H](NC(=O)[C@@H](N)CCCCN)C(=O)N[C@@H](CCCN=C(N)N)C(=O)N1CCC[C@H]1C(=O)N1C[C@H](O)C[C@H]1C(=O)NCC(=O)N[C@H](C(=O)N[C@@H](CO)C(=O)N[C@@H](C(=O)N1[C@H](C(=O)O)C[C@@H]2CCCC[C@@H]21)C1Cc2ccccc2C1)C1Cc2ccccc2C1`, the Kb (B1 bradykinin receptor) is reported as 7.94 nM and the Kb (B2 bradykinin receptor) is reported as 3160 nM.
Molecule `NC(N)=NCCC[C@@H](N)C(=O)N[C@@H](CCCN=C(N)N)C(=O)NCCCCCCCCCCC(=O)N[C@@H](CO)C(=O)N[C@@H](C(=O)N1[C@@H](C(=O)O)C[C@H]2CCCC[C@H]21)C1Cc2ccccc2C1` has a pA2 (B1 bradykinin receptor) of 6.3 and a pA2 (B2 bradykinin receptor) of 6.
For `NC(N)=NCCC[C@@H](N)C(=O)N[C@@H](CCCN=C(N)N)C(=O)NC1(C(=O)N[C@@H](CO)C(=O)N2Cc3ccccc3C[C@@H]2C(=O)N2[C@H](C(=O)O)C[C@@H]3CCCC[C@@H]32)CCCCCC1`, the pA2 [1] was “inactive” and the Kb (B1 bradykinin receptor) was 1260 nM.
In the case of `NC(N)=NCCC[C@@H](N)C(=O)N[C@@H](CCCN=C(N)N)C(=O)NC1(C(=O)N[C@@H](CO)C(=O)N2Cc3ccccc3C[C@@H]2C(=O)N2[C@H](C(=O)O)C[C@@H]3CCCC[C@@H]32)CCCCC1`, the pA2 [1] is reported as “inactive” and the Kb (B1 bradykinin receptor) is reported as 10000 nM.
`NC(N)=NCCC[C@@H](N)C(=O)N[C@@H](CCCN=C(N)N)C(=O)NCCCCCC(=O)N[C@@H](CO)C(=O)N1Cc2ccccc2C[C@@H]1C(=O)N1[C@H](C(=O)O)C[C@@H]2CCCC[C@@H]21` was tested, and the pA2 [1] was “inactive” and the Kb (B1 bradykinin receptor) was 2000 nM.
`NC(N)=NCCC[C@@H](N)C(=O)N[C@@H](CCCN=C(N)N)C(=O)NCCC(=O)NC1(C(=O)NCCC(=O)N[C@@H](CO)C(=O)N2Cc3ccccc3C[C@@H]2C(=O)N2[C@H](C(=O)O)C[C@@H]3CCCC[C@@H]32)CCCCCC1` was tested, and the pA2 [1] was “inactive” and the Kb (B1 bradykinin receptor) was 2510 nM.
Work on `NC(N)=NCCC[C@@H](N)C(=O)N[C@@H](CCCN=C(N)N)C(=O)NC1(C(=O)N[C@@H](CO)C(=O)N2Cc3ccccc3C[C@@H]2C(=O)N2[C@H](C(=O)O)C[C@@H]3CCCC[C@@H]32)CCCCCCC1` yielded a Kb (B1 bradykinin receptor) of 3160 nM and a Kb (B2 bradykinin receptor) of over 10000 nM.

Source: ChEMBL document CHEMBL1132566, “A new class of pseudopeptide antagonists of the kinin B1 receptor containing alkyl spacers” (J Med Chem, 1999)
